In ChEMBL document CHEMBL1144025, “1,3-Dipropyl-8-(1-phenylacetamide-1H-pyrazol-3-yl)-xanthine derivatives as highly potent and selective human A(2B) adenosine receptor antagonists” (Bioorg Med Chem, 2008):

Legend:
Format in all cases: cell-based
[1] = biological target: T1, Adenosine receptor A3 (Homo sapiens, UniProt P0DMS8); assay: Displacement of [3H]MRE3008F20 from human adenosine A3 receptor expressed in CHO cells
T1 sequence (P0DMS8 whole entry): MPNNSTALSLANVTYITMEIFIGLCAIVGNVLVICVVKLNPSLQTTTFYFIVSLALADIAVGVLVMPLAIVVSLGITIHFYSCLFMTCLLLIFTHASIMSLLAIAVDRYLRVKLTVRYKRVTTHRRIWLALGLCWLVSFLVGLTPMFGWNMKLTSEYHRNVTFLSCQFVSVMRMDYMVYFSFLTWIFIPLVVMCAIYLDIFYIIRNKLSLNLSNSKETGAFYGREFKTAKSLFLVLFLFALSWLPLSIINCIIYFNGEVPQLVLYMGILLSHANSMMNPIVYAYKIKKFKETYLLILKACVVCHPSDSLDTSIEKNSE
Summary of the method: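 Membranes (50 µg protein/assay) in 50 mM Tris-HCl, 10 mM MgCl2, 1 mM EDTA, pH 7.4, incubated 120 min at 4 °C with [³H]MRE3008F20 and at least 6–8 ligand concentrations. Nonspecific binding defined with 1 µM MRE 3008F20. Glass fiber filtration and counting. Ki via Cheng-Prusoff; n = 3–6.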

[2] = biological target: T2, Adenosine receptor A1 (Homo sapiens, UniProt P30542); assay: Displacement of [3H]DPCPX from human adenosine A1 receptor expressed in CHO cells
T2 sequence (P30542 whole entry): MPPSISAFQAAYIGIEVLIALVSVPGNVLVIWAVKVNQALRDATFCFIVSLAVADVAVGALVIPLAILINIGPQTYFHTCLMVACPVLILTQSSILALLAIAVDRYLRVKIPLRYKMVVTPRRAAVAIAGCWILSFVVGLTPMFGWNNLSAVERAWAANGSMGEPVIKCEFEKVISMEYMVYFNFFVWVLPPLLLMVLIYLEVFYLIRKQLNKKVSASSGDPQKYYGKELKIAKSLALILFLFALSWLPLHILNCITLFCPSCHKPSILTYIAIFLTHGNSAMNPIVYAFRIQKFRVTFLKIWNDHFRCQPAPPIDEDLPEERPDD

[3] = biological target: Adenosine receptor A2a (Homo sapiens, UniProt P29274); assay: Displacement of [3H]ZM-241385 from human adenosine A2A receptor expressed in CHO cells
Summary of the method: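 Membranes (50 µg protein/assay) in 50 mM Tris-HCl, 10 mM MgCl2, pH 7.4, incubated 60 min at 4 °C with [³H]ZM241385 and at least 6–8 concentrations of compound. Nonspecific binding defined with 1 µM ZM 241385. GF/B filtration and counting. Ki by Cheng-Prusoff; n = 3–6.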

[4] = biological target: T3, Adenosine receptor A2b (Homo sapiens, UniProt P29275); assay: Displacement of [3H]MRE2029F20 from human adenosine A2B receptor expressed in HEK293 cells
T3 sequence (P29275 whole entry): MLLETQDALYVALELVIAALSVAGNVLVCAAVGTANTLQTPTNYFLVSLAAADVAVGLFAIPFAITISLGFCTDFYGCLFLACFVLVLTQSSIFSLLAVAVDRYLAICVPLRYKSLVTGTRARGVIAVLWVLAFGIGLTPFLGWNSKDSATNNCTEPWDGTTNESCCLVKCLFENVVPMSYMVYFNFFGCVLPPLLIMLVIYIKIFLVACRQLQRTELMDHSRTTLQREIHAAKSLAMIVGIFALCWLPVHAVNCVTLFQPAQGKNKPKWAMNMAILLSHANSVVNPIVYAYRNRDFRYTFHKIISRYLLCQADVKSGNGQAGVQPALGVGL
Summary of the method: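 Membranes (50 µg protein/assay) in 50 mM Tris-HCl, 10 mM MgCl2, 1 mM EDTA, pH 7.4, incubated 120 min at 4 °C with [³H]MRE2029F20 and at least 6–8 compound concentrations. Nonspecific binding defined with 1 µM MRE 2029F20. GF/B filtration, scintillation counting. Ki via Cheng-Prusoff; n = 3–6.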

Sequence of Adenosine receptor A2a (P29274 whole entry): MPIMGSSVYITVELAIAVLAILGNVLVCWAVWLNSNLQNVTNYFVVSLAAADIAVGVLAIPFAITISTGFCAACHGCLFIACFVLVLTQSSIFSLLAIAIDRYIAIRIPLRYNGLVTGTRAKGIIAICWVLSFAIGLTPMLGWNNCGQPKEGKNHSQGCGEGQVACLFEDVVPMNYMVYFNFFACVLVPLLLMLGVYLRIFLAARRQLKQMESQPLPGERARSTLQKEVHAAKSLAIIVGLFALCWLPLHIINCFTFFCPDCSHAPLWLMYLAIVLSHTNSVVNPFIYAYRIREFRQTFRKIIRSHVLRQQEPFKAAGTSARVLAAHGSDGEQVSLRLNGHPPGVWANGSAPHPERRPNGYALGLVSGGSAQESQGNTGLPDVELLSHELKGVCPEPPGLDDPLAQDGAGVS

SMILES	Ki [1]	Ki [2]	Ki [3]	Ki [4]
CCCn1c(=O)c2[nH]c(-c3ccn(CC(=O)Nc4ccc(Cl)cc4)n3)nc2n(CCC)c1=O	> 1 µM			
CCCn1c(=O)c2[nH]c(-c3cc(C)n(CC(=O)Nc4cccc(Cl)c4)n3)nc2n(CCC)c1=O	> 1 µM			
CCCn1c(=O)c2[nH]c(-c3cc(C)n(CC(=O)Nc4ccc(Br)cc4)n3)nc2n(CCC)c1=O	> 1 µM	> 1 µM	> 1 µM	
CCCn1c(=O)c2[nH]c(-c3cc(C)n(CC(=O)Nc4cccc5ccccc45)n3)nc2n(CCC)c1=O	> 1 µM			> 1 µM
CCCn1c(=O)c2[nH]c(-c3cc(C)n(CC(=O)Nc4ccc(OC)cc4)n3)nc2n(CCC)c1=O	> 1 µM			
CCCn1c(=O)c2[nH]c(-c3cc(C)n(CC(=O)Nc4ccc(F)cc4)n3)nc2n(CCC)c1=O	> 1 µM			
CCCn1c(=O)c2[nH]c(-c3cc(C)n(CC(=O)Nc4ccc(Cl)cc4)n3)nc2n(CCC)c1=O	> 1 µM	> 1 µM	> 1 µM	
CCCn1c(=O)c2[nH]c(-c3cc(C)n(CC(=O)Nc4ccc(Cl)c(Cl)c4)n3)nc2n(CCC)c1=O	> 1 µM			
CCCn1c(=O)c2[nH]c(-c3cc(C)n(CC(=O)Nc4cccc(OC)c4)n3)nc2n(CCC)c1=O	> 1 µM			
CCCn1c(=O)c2[nH]c(-c3cc(C)n(CC(=O)Nc4ccc(I)cc4)n3)nc2n(CCC)c1=O	> 1 µM			
CCCn1c(=O)c2[nH]c(-c3nn(CC(=O)Nc4ccc(Cl)cc4)c(C)c3I)nc2n(CCC)c1=O	> 1 µM			> 1 µM
CCCn1c(=O)c2[nH]c(-c3nn(CC(=O)Nc4ccc(Cl)cc4)c(C)c3Cl)nc2n(CCC)c1=O	> 1 µM			
CCCn1c(=O)c2[nH]c(-c3cc(CC)n(CC(=O)Nc4ccc(Cl)cc4)n3)nc2n(CCC)c1=O	> 1 µM			> 1 µM
CCCn1c(=O)c2[nH]c(-c3cc(C)n(CC(=O)Nc4ccc(N(C)C)cc4)n3)nc2n(CCC)c1=O	> 1 µM			> 1 µM
CCCn1c(=O)c2[nH]c(-c3cc(C)n(CC(=O)Nc4ccc(OC)c(OC)c4)n3)nc2n(CCC)c1=O	> 1 µM			
CCCn1c(=O)c2[nH]c(-c3cc(OCC(=O)Nc4ccc(OC)c(OC)c4)nn3C)nc2n(CCC)c1=O	> 1 µM	> 1 µM	> 1 µM	
CCCn1c(=O)c2[nH]c(-c3cc(C)n(CC(=O)Nc4ccc(C)cc4)n3)nc2n(CCC)c1=O	> 1 µM			
CCCn1c(=O)c2[nH]c(-c3cc(C)n(CC(=O)Nc4ccc(C)c(C)c4)n3)nc2n(CCC)c1=O	> 1 µM			
CCCn1c(=O)c2[nH]c(-c3nn(CC(=O)Nc4ccc(Cl)cc4)c(C)c3Br)nc2n(CCC)c1=O	> 1 µM			
CCCn1c(=O)c2[nH]c(-c3cc(C)n(CC(=O)Nc4ccccc4)n3)nc2n(CCC)c1=O	> 1 µM			
